First the molecules themselves.
B1: tRNA (parent)
chain: CUCUCGGUAGCCAAGUUGGUUUAAGGCGCAAGACUUUAAUUUAUCACUACGAAAUCUUGAGAUCGGGCGUUCGACUCGCCCCCGGGAGAUUUUUUCCUCGAGCAA

Variants at the floor of the assay were thinned out. Where only a bound is given, the exact number is not on record here.

In this data set the parent is B1. Description: nonsense suppression (GFP-seq) (ratio to wild type); higher = more function; SUP4oc tRNA, yeast GFP reporter sort-seq. The method in brief: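 Nonsense suppression (GFPSEQ) is the median GFP/RFP ratio of each sorting bin, weighted by the variant's estimated share of cells in that bin and expressed relative to the unmutated parent tRNA. Yeast strains carried genome-integrated variants of an ochre-suppressor tRNA from a library with ~3% random mutations, plus a galactose-driven GFP ochre reporter and RFP, and were grown in raffinose/galactose medium containing 80 mg/L adenine. Cells were sorted into GFP/RFP bins, each bin was Illumina-sequenced (phred ≥30), and variants were kept only with ≥100 reads and ≥30 cells.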
CUCUCGGUAGCCAAGUUGGUGUACGGCGCAAGACUUUAAUUUAUCACUACGAAAUCUUGAGAUCGGGCGUUCGACUCGCCCCCGGGAGAUUUUUUCCUCGAGCAA [U21G A24C]: the nonsense suppression was 0.493.
With CUCUCGGUAGCCAAGUUGGUGUAUGGCGCAAGACUUUAAUUUAUCACUACGAAAUCUUGAGAUCGGGCGUUCGACUCGCCCCCGGGAGAUUUUUUCCUCGAGCAA [U21G A24U], the nonsense suppression worked out at 0.0683.
On to CUCUCGGUAGCCAAGUUGGUCUAAGGCGCAAGACUUUAAUUUAUCACUACGAAAUCUUGAACUCGGGCGUUCGACUCGCCCCCGGGAGAUUUUUUCCUCGAGCAA [U21C G61A A62C], for which the nonsense suppression is 0.0269.
The figure for CUCUCGGUAGCCAAGUUGGUGUAAGGCGCAAGUCUUUAAUUUAUCACUACGAAAUCCAGAGAUCGGGCGUUCGACUCGCCCCCGGGAGGUUUUUUCCUCGAGCAA [U21G A33U U57C U58A A89G] is no more than 0.026; for CUCUCGGUAGCCAAGUUGGUGUAAGGCGCAAGACUUUAAUUUAUCACUACGAAUUCUUGAGAUCGGGCGUUCGAUUCGCCCCCGGGAGAUUUUUUCCUCGAGCAA [U21G A54U C75U] it is 1.23.
Turning to CUCUCGGUAGCCAAGUUGGUCUAAGGCGCAAGACUUUAAUUUAUCACUACGAAAUCUUGAGAUCGGGCGUUCGACCCGCCCCCGGGAGAUUUUUUCCUCGAGCAA [U21C U76C], the nonsense suppression was found to be 1.06.
The figure for CUCUCGGUAGCCAAGUUGGUGUAAGGCGCGAGACUUUAAUUUAUCACUACGAAAUCUUGAGAUCGGGCGUUCGACUCGCCCCCGGGAGGUUUUUUCCUCGAGCAA [U21G A30G A89G] is no more than 0.026; for CUCUCGGUAGCCAAGUUGGUGUAAGGCGCAAGACUUUAAUUUAUCACUACGAAAUCUUGAGAUCGGGCGUUCGACUCGCCCCCGGGAGAUUUUUUCCUCGAGCAA [U21G] it is 1.04.
In the case of CUCUCGGUAGCCAAGUUGGUCUAAGGCGCAAGACUUUAAUUUAUCACUACGAAAUCUUGAGAUCGGACGUUCGACUCGCCCCCGGGAGAUUUUUUCCUCGAGCAA [U21C G67A], the nonsense suppression was determined as 0.0282.
The figure for CUCUCGGUAGCCAAGUUGGUCUAAGGCGCAAGACUUUAAUUUAUCACUACGAAAUCUUGAGAACGGGCGUUCGACUCGCCCCCGGGAGAUUUUUUCCUCGAGCAA [U21C U63A] is 1.12; for CUCUCGGUAGCCAAGUUGGUCUAAGGCGCAAGACUUUAAUUUAUCACUACGAAAUCUUGAGAGCGGGCGUUCGACUCGCCCCCGGGAGAUUUUUUCCUCGAGCAA [U21C U63G] it is 0.805; for CUCUCGGUAGCCAAGUUGGUGUAAGGCGCAAGGUUUUAAUUUAUCACUACGAAAUCUUGAGAUCCGGCGUUCGACUCGCCCCCGGGAGAUUUUUUCCUCGAGCAA [U21G A33G C34U G65C] it is no more than 0.026.
The figure for CUCUCGGUAGCCAAGUUGGUGUAAGGCGCAAGACUUUAAUUUAUCACUACGAACUCUUGAGAUCGGGCGUUCGACUCGCCCCCGGGAGAUUUUUUCCUCGAGCAA [U21G A54C] is 0.764.
The figure for CUCUCGGUAGCCAAGUUGGUGUCAGGCGCAAGACUUUAAUUUAUCACUACGAAAUCUUGAGAUCGGGCGUUCGACUCGCCCCCGGGAGAUUUUUUCCUCGAGCAA [U21G A23C] is no more than 0.026; for CUCUCGGUAGCCAAGUUGGUGUAAGGCGCUAGACUUUAAUUUAUCACUACGAAAUCUUGAGAUCGGGCGUUCGACUCGCCCCCGGGAGAUUUUUUCCUCGAGCAA [U21G A30U] it is no more than 0.026.
As to CUCUCGGUAGCCAAGUUGGUGUAAGGCGCGAGACUUUAAUUUAUCACUACGAAAUCUUGAGAUCGGGCGUUCGACUCGCCCCCGGGAGAUUUUUUCCUCGAGCAA [U21G A30G], the nonsense suppression amounted to 0.227.
On to CUCUCGGUAGCCAAGUUGGUCUAAGGCGCAAGACUUUAAUUUAUCACUACGAAAUCUUGAGAUCGGGCGUUCGACUCUCCCCCGGGAGAUUUUUUCCUCGAGCAA [U21C G78U], for which the nonsense suppression was found to be 0.442.
The figure for CUCUCGGUAGCCAAGUUGGUCUAAGGCGCAAGACUUUAAUUUAUCACUACGAAAUCUUGAGAUCGGGCGUUCGACUCCCCCCCGGGAGAUUUUUUCCUCGAGCAA [U21C G78C] is 0.211.
The figure for CUCUCGGUAGCCAAGUUGGUCAAAGGCGCAAGACUUUAAUUUAUCACUACGAAAUCUUGAGAUCGGGCGUUCGACUCGCCCCCGGGAGAUUUUUUCCUCGAGCAA [U21C U22A] is 1.14.
For CUCUCGGUAGCCAAGUUGGUCUAAGGCGCAAGACAUUAAUUUAUCACUACGAAAUCUUGAGAUGGCGCGUUGGACUCGCCCCCGGGAGAUUUUUUCCUCGAGCAA [U21C U35A C64G G66C C72G], the nonsense suppression is no more than 0.026.
The figure for CUCUCGGUAGCCAAGUUGGUGUAAGGCGCAAGACUUUAAUUUAUCACUACGAAAUCUUGAGAUCGGGCGUUCGACUCGCCCCCGGGGGAUUUUUUCCUCGAGCAA [U21G A87G] is 0.172.
For CUCUCGGUAGCCAAGUUGGUCUAAGGCGCAAGACUUUAAUUUAUCACUACGAAAUCCUGAGAUCGGGCGUUCGACUCGCUCCCGAGAGAUUUUUUCCUCGAGCAA [U21C U57C C80U G85A], the nonsense suppression is no more than 0.026.
The figure for CUCUCGGUAGCCAAGUUGGUCUAAGGCGCAAGACUUUAAUUUAUCACUACGAAAUCUUGAGAUCGGGCCUUCGACUCGCCCCCGGGAGAUUUUUUCCUCGAGCAA [U21C G69C] is no more than 0.026.
The figure for CUCUCGGUAGCCAAGUUGGUGUAAGGCGCAAGACUUUAAUUUAUCACUACGAAAUCUUGUGAUCGGGCGUUCGACUCGCCCCCGGGAGAUUUUUUCCUCGAGCAA [U21G A60U] is 0.96.
As to CUCUCGGUAGCCAAGUUGGUGUAAGGCGCAAGACUUUAAUUUAUCACUACGAAAUCUUGCGAUCGGGCGUUCGACUCGCCCCCGGGAGAUUUUUUCCUCGAGCAA [U21G A60C], the nonsense suppression was 0.0285.
With CUCUCGGUAGCCAAGUUGGUGUAAGGCGCAAGACUUUAAUUUAUCACUACGAAAUCUUGGGAUCGGGCGUUCGACUCGCCCCCGGGAGAUUUUUUCCUCGAGCAA [U21G A60G], the nonsense suppression was determined as 0.0299.
For CUCUCGGUAGCCAAGUUGGUGUAAGGCGCAGGACUUUAAUUUAUCACUACGAAAUCUUGAGAUCGGGCGUUCGACUCGCCCCCGGGAGAUUUUUUCCUCGAGCAA [U21G A31G], the nonsense suppression was found to be 0.77.

The record behind these values is the RNAGym collection of RNA variant scans (doi:10.1101/gad.245936.114).
